Test results taken from PubChem BioAssay.
Active and inactive are the calls of the source.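 Rule for the calls, unless noted: active = NADPH fluorescence slope more negative than the mean of all samples by about 3 SD, 99.7% confidence; inactive = the rest.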 Where a SMILES comes first, the peptide text is derived from it. The star is where a group is joined. Boc = CC(C)(C)OC(=O)*

What was measured:
[1] = inhibitors of TNFa-induced NFkB p65 translocation, primary screen, imaging, HUVEC, MLSMR starter and 10KST1 sets (AID 438;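 active = inhibition above 20% together with a positive visual image hit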;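 note: compound added about 3h40 before a 20 min TNFalpha stimulation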;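 for inhibition: signal is the nuclear over cytoplasmic p65 intensity ratio per well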); conditions: HUVEC TNFa-induced p65 nuclear translocation; cell count: measured here: nuclei count (cytotoxicity indicator), at 2.08 µM; inhibition: at 2 µM, stronger effect = higher value, 0% TNFa-plus-vehicle, 100% no-TNFa wells
[2] = inhibitors of mutant huntingtin aggregation, primary screen, imaging, exon1htt(103Q)mCFP cells, high-content imaging (AID 483;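 active = visual image review flags a hit and inhibition of aggregation exceeds 20%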;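 note: compound exposure lasted 3 days before fixation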;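 for nuclei count: percent of the per-plate median nuclei count of sample wells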); conditions: exon1htt(103Q)mCFP cell line, aggregate imaging, at 2 µM; inhibition of aggregation: stronger effect = higher value; nuclei count: measured here: cell count, toxicity
[3] = inhibitors of E-selectin induction by TNFa, primary screen, imaging, HUVEC, immunofluorescence, MLSMR starter and 10KST1 sets (AID 487;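 active = visually confirmed hit in the image check and inhibition above 20%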;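 for inhibition: signal is fraction of cell area covered by stained E-selectin grains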;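 for nuclei count: 100% = median nuclei count of all wells on the same plate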); conditions: HUVEC TNFalpha-induced E-selectin immunofluorescence imaging, at 2 µM; inhibition: stronger effect = higher value; nuclei count: measured here: cell number, toxicity
[4] = molecular target: Voltage-gated potassium channel subunit beta-2 (Rattus norvegicus) (UniProt P62483); experiment: KvBeta enzyme negative modulators, primary screen, biochemical, NADPH fluorescence (AID 622;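 active = fluorescence slope higher than the sample average by over 3 SD, cut at about -0.22 in these data, passing the limit was not always enough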;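 note: slope of raw intensity against log time taken from 70 to 1610 s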); conditions: recombinant KvBeta, 4-cyanobenzaldehyde reduction, at 10 µM, stronger effect = higher value
[5] = molecular target: Voltage-gated potassium channel subunit beta-2 (Rattus norvegicus) (UniProt P62483); experiment: KvBeta positive modulators, primary screen, biochemical, NADPH fluorescence (AID 623); conditions: Recombinant KvBeta, NADPH fluorescence decrease slope, 10 min; at 10 µM; stronger effect = lower value;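 note: fluorescence intensity change per second fitted from 20 to 320 s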
[6] = molecular target: Muscarinic acetylcholine receptor M4 (Homo sapiens) (UniProt P08173); experiment: compounds altering M4/GIRK thallium flux, either direction, primary screen, M4 allosteric agonist project, cell-based, HEK293 M4/GIRK, BTC-AM (AID 625;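 active = fluorescence slope after compound addition differing from the mean of all tested samples at 99.7% confidence, mostly higher but some lower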;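 note: thallium influx through GIRK channels coupled to M4 in HEK293 cells with BTC-AM dye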); conditions: at 10 µM, actives lie on both sides
Procedure, shortened: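 Material: M4/GIRK1/GIRK2 stable HEK293 cell line. Medium: pH 7.3 thallium assay buffer. Dosing: single compound concentration, 10 µM final. Schedule: 1 h dye loading, 2 min kinetic read. Measured by: kinetic fluorescence with BTC-AM dye. Read-out: post-addition slope, 15–24 s, of baseline-normalized fluorescence. Benchmarks: carbachol and DMSO controls.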

[7] = inhibitors of Sendai virus-induced IRF3 signaling, primary screen, TLR/RLR signaling modifier project, cell-based, Sendai virus stimulus, luciferase, 10K MLSCN set (AID 602276;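 active = inhibition at or above 50% at 10 µM; inactive = inhibition below 50%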;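 note: firefly luciferase from ISG56 promoter only with Renilla not read in this screen; 0% = Sendai virus plus DMSO and 100% = medium plus DMSO without virus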); conditions: HEK293 RL24 IRF3 luciferase reporter, at 10 µM, stronger effect = higher value
[8] = inhibitors of poly I:C-induced TLR3 signaling, primary screen, cell-based, poly I:C stimulus, luciferase, 10K MLSCN set (AID 602277;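 active = inhibition of the reporter signal at or above 50%; inactive = inhibition below 50%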); conditions: HEK293-TLR3 RL24 IRF3 luciferase reporter, at 10 µM, stronger effect = higher value

Sequence of Voltage-gated potassium channel subunit beta-2 (Rattus norvegicus) (P62483 whole entry, looked up): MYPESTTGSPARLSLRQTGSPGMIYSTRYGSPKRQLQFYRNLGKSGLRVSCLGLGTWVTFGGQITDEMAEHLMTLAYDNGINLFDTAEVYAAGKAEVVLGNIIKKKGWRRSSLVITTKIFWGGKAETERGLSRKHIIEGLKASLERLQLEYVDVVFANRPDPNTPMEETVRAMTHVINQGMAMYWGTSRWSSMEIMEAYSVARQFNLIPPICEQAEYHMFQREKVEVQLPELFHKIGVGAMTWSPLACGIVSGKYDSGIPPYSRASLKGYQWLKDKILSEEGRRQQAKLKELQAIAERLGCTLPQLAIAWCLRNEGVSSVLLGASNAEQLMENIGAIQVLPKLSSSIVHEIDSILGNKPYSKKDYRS
Sequence of Muscarinic acetylcholine receptor M4 (Homo sapiens) (P08173 whole entry, looked up): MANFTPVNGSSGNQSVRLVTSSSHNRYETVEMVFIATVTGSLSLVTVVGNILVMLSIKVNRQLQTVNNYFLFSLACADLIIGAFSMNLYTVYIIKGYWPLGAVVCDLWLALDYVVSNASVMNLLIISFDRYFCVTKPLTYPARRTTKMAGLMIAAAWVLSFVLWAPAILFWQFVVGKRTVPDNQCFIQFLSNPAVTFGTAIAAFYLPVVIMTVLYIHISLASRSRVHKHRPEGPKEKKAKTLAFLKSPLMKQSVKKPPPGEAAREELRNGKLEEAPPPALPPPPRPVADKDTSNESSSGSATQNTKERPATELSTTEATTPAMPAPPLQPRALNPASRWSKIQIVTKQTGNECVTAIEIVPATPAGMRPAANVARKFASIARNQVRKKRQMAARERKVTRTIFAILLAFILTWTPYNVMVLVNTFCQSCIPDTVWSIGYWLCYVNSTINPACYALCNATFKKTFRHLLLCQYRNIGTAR

Row | Compound | cell count [1] | inhibition [1] | inhibition of aggregation [2] | nuclei count [2] [%] | inhibition [3] | nuclei count [3] [%] | fluorescence slope [4] | NADPH fluorescence slope [5] | fluorescence slope [6] | inhibition [7] | inhibition [8]
1 | COCCN1C(=O)C(=O)/C(=C(/O)c2ccc(OC(C)C)cc2)C1c1cccnc1 (configuration not stated) | 644 | -4.7% (inactive) | -7.9% (inactive) | 116 | 19.8% (inactive) | 104 | -0.422 (inactive) | -1.5e-05 (inactive) | 0.00536 (inactive) | 17.3% (inactive) | 19.8% (inactive)
2 | O=c1c2ccccc2nc(-c2cccc(Cl)c2)n1O | 333 | 11.6% (inactive) | 0.5% (inactive) | 102 | -4.3% (inactive) | 112 | -0.453 (inactive) | -3.1e-05 (inactive) | 0.0197 (active) | 17.4% (inactive) | 6.85% (inactive)
3 | COC(=O)c1oc2ccc(Br)cc2c1NC(=O)CN1CCN(C)CC1 | 240 | 6% (inactive) | -3.2% (inactive) | 94.6 | 30.2% (inactive) | 85.6 | -0.589 (inactive) | 1.6e-05 (inactive) | 0.00465 (inactive) | 1.64% (inactive) | 6.76% (inactive)
4 | CCc1c(C)nc(N)n2c(SCC(=O)N3CCCc4ccccc43)nnc12 | 503 | 14.6% (inactive) | -13.3% (inactive) | 123 | -251% (inactive) | 147 | -0.454 (inactive) | -6.5e-05 (inactive) | 0.00455 (inactive) | 20.9% (inactive) | 31.4% (inactive)
5 | COc1cc2nc(C3CCC3)n(NC(=O)C3CCCC(OC)C3)c(=O)c2cc1OC (configuration not stated) | 609 | -8.8% (inactive) | -18% (inactive) | 106 | -30.3% (inactive) | 107 | -0.266 (inactive) | -1.2e-05 (inactive) | 0.00583 (inactive) | 15.8% (inactive) | 9.02% (inactive)
6 | Cc1cc(C(=O)CSCc2nnc3n(CCC(C)C)c(=O)c4ccccc4n23)c(C)n1C | 284 | -11.2% (inactive) | -1.8% (inactive) | 94.2 | -26.1% (inactive) | 88.8 | -0.558 (inactive) | 3.1e-06 (inactive) | 0.00507 (inactive) | 14.8% (inactive) | 26.1% (inactive)
7 | Cc1ccc(-c2cc(C(F)(F)F)n3ncc(C(=O)O)c3n2)cc1 | 412 | 3.1% (inactive) | -8.3% (inactive) | 109 | -26.7% (inactive) | 110 | -0.524 (inactive) | -3.4e-05 (inactive) | 0.00395 (inactive) | 19.6% (inactive) | 21.8% (inactive)
8 | Cc1ccc(-c2nnc3ccc(SCC(=O)NCc4ccco4)nn23)cc1 | 421 | 0.7% (inactive) | 0.7% (inactive) | 117 | 17.1% (inactive) | 99.7 | -0.234 (inactive) | -7.9e-06 (inactive) | 0.00584 (inactive) | 4.93% (inactive) | 7.2% (inactive)
9 | COCCOC(=O)C1=C(C)Nc2ncnn2C1c1ccc(F)cc1 (configuration not stated) | 743 | -0.4% (inactive) | 24.6% (inactive) | 71.5 | 12.9% (inactive) | 124 | -0.369 (inactive) | -0.000107 (inactive) | 0.00592 (inactive) | 6.2% (inactive) | 19.4% (inactive)
10 | Cn1c(Cc2ccccc2)nnc1SCC(=O)NC1CCCCC1 | 327 | -2.3% (inactive) | -1% (inactive) | 94.8 | -136% (inactive) | 120 | -0.0696 (active) | -3.5e-05 (inactive) | 0.0079 (inactive) | 16.3% (inactive) | 0.751% (inactive)
11 | Cc1ccc(NCc2nnc(SCC(=O)N3CCCCC3)n2CC2CCCO2)c(C)c1 (configuration not stated) | 484 | 3.6% (inactive) | -7.9% (inactive) | 95.1 | -63.1% (inactive) | 109 | -0.534 (inactive) | -1.9e-05 (inactive) | 0.00508 (inactive) | 20.5% (inactive) | 25.6% (inactive)
12 | Cc1cccn2c(=O)c3cc(C#N)c(=O)n(CCCN4CCOCC4)c3nc12 | 519 | 1% (inactive) | 15.5% (inactive) | 71.7 | -24.9% (inactive) | 173 | -0.153 (inactive) | -1.6e-05 (inactive) | 0.00481 (inactive) | 11.2% (inactive) | 40.1% (inactive)
13 | O=C(NCCCN1CCOCC1)C1CC(=O)N(CCc2ccccc2)C1 (configuration not stated) | 295 | -1% (inactive) | 0.4% (inactive) | 104 | -88% (inactive) | 117 | -0.545 (inactive) | 1.7e-05 (inactive) | 0.00479 (inactive) | 15.2% (inactive) | 22.3% (inactive)
14 | CCOC(=O)C1CCN(C(=O)Nc2ccc3snnc3c2)CC1 | 408 | 5.7% (inactive) | 5% (inactive) | 89.8 | -38.5% (inactive) | 107 | -0.206 (inactive) | -2.9e-05 (inactive) | 0.00565 (inactive) | 13.9% (inactive) | 10.8% (inactive)
15 | CNC(=O)CN(c1cc(C)ccc1OC)S(=O)(=O)c1ccc(C)cc1 | 317 | 5% (inactive) | -22% (inactive) | 107 | 6.9% (inactive) | 105 | -0.563 (inactive) | -1.4e-05 (inactive) | 0.00434 (inactive) | 5.72% (inactive) | 6.94% (inactive)
16 | Cc1cccc(-n2nnc(C(=O)NCc3ccccc3)c2N)c1 | 477 | 2.1% (inactive) | -17.4% (inactive) | 116 | -2.7% (inactive) | 106 | -0.461 (inactive) | -0.000212 (inactive) | 0.0054 (inactive) | 9.81% (inactive) | 9.19% (inactive)
17 | O=c1[nH]c2ccc(S(=O)(=O)N3CCN(C4CCCCC4)CC3)cc2[nH]c1=O | 264 | -7.8% (inactive) | -36.5% (inactive) | 90.7 | -52.5% (inactive) | 122 | -0.484 (inactive) | -0.000259 (inactive) | 0.00453 (inactive) | -0.0358% (inactive) | 6.71% (inactive)
18 | CC(C)(C)OC(=O)N1CCCC1C(=O)N1CCCC1C(=O)N1CCCC1C(=O)O (stereo not drawn) (Boc-Pro-Pro-Pro-OH; configuration not given here) | 302 | -6.9% (inactive) | 4.5% (inactive) | 49.1 | -59.4% (inactive) | 102 | -0.571 (inactive) | -4.7e-05 (inactive) | 0.00689 (inactive) | 5.97% (inactive) | 15.3% (inactive)
19 | CCCCC(=O)Nc1nn(CCC)c2nc3ccccc3cc12 | 363 | 4.2% (inactive) | -14.8% (inactive) | 108 | -44.8% (inactive) | 116 | -0.568 (inactive) | -3.3e-05 (inactive) | 0.00381 (inactive) | 10.1% (inactive) | -0.131% (inactive)
20 | Cc1cc(C2C(C#N)=C(N)SC(N)=C2C#N)c(C)s1 | 755 | -5% (inactive) | -30.7% (inactive) | 102 | -27.1% (inactive) | 130 | -0.573 (inactive) | -8.5e-05 (inactive) | 0.00245 (inactive) | 8.05% (inactive) | 20.2% (inactive)
21 | CCCOc1ccc(-c2nnn(CC(=O)Nc3cccc(C(=O)OC)c3)n2)cc1 | 380 | -2.1% (inactive) | -8.7% (inactive) | 109 | -27.4% (inactive) | 112 | -0.503 (inactive) | 0.000154 (inactive) | 0.00964 (inactive) | 11.3% (inactive) | -4.78% (inactive)
22 | CCCCOC(=O)Cn1c(=N)n(CCN2CCOCC2)c2ccccc21 | 488 | 4% (inactive) | 7.9% (inactive) | 91.9 | -46.3% (inactive) | 84.8 | -0.354 (inactive) | -6.5e-05 (inactive) | 0.00576 (inactive) | 8.18% (inactive) | 17.7% (inactive)
23 | COCCn1cc(C(=O)NCCCN2CCC(C)CC2)c2c3ccccc3n(C)c2c1=O | 493 | 2.1% (inactive) | -2.6% (inactive) | 110 | -38.5% (inactive) | 115 | -0.562 (inactive) | -5.2e-05 (inactive) | 0.00626 (inactive) | 0.372% (inactive) | 16.6% (inactive)
24 | Cc1cc(NC(=O)CSc2ccc(Cl)cc2)no1 | 368 | 0.2% (inactive) | 12.7% (inactive) | 94.2 | -83.4% (inactive) | 102 | -0.548 (inactive) | -0.000128 (inactive) | 0.00359 (inactive) | -7.02% (inactive) | -14.7% (inactive)
25 | CC(C)CC(=O)CN1C(=O)C2(OCCO2)c2ccccc21 | 490 | -2.4% (inactive) | 22.6% (inactive) | 100 | 6.8% (inactive) | 94.9 | -0.231 (inactive) | -1.2e-05 (inactive) | 0.00852 (inactive) | 17.6% (inactive) | -9.91% (inactive)
26 | CC(C)c1ccc(NC(=O)C2CC(=O)N(C(C)C)C2)cc1 (configuration not stated) | 232 | -2.3% (inactive) | 21% (inactive) | 81.7 | -44.3% (inactive) | 108 | -0.558 (inactive) | -6.2e-05 (inactive) | 0.0102 (inactive) | 12.8% (inactive) | -37.1% (inactive)
27 | CC1(C)CC(=O)C(C=NCCO)=C(O)C1 | 416 | -1.8% (inactive) | 57% (active) | 23.4 | -45.4% (inactive) | 123 | -0.243 (inactive) | -2.1e-05 (inactive) | 0.00793 (inactive) | 21.7% (inactive) | -0.595% (inactive)
